Experimental findings from publication PMC3448790 (Biochemistry, 2012) are described below.

Numbering of substitutions follows the chain as printed. In names and notes the source's numbering stands. Entries after “also recorded” stand apart in the source; their conditions may differ. Where a SMILES comes first, the peptide text is derived from it. Bridges are numbered along the chain shown (N, C = ends). Where no end group is shown, it is not given here.

In data set [1] the test system is human erythrocyte ghosts. Nature of the data set: Ektacytometry of resealed ghosts. It counts as cell-based. The settings on record: 6 or 15 μM cyclic peptide resealed; elongation index vs shear stress. The gist of the method:
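Washed human red cells from ACD-anticoagulated volunteer blood, with buffy coat and plasma removed, were suspended in PBS/5 mM glucose/2 mM MgCl2 with cyclized test peptide or without (control). Cells were flash-frozen in liquid N2 for 40 s, thawed at room temperature, then resealed 45 min at 37°C. Ghosts were washed in PBS/glucose/0.5% BSA and assessed by ektacytometry as elongation index under gradually increasing shear stress.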

The test system of data set [2] is human erythrocyte ghosts. Nature of the data set: Peptide resealing into red cells, morphology by light microscopy. It is filed as cell-based. To be noted: peptide 0, 6, 12 or 30 μM resealed 45 min at 37°C; 100x oil immersion.
Data set [3] concerns the target T1, GST-D3D4-ankyrin (GST fusion construct of the D3D4 domain of ankyrin), wild type (human, UniProt P16157 402-827).
T1 sequence: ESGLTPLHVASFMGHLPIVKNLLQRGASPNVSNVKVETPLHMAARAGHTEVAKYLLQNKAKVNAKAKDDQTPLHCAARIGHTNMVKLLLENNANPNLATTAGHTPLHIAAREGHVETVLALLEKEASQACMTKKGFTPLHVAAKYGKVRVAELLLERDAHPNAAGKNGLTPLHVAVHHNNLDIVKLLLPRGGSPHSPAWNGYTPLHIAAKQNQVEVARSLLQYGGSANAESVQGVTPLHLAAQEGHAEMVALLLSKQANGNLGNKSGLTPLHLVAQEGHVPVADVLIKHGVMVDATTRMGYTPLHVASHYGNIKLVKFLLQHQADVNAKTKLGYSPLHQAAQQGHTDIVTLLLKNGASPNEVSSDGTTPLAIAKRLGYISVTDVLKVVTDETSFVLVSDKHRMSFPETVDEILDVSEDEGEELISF
Briefly: pull-down.

For data set [4], the system named is GST-D3D4-ankyrin. Nature of the data set: His-tag pull-down on Co2+-NTA agarose, bound GST-D3D4-ankyrin by GST activity. It counts as binding, human. The settings on record: immobilized cdB3 variants, pH 8.0, n=2. The gist of the method: (§1)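 His6-tagged cdB3 (wild type or loop-deletion mutant) and GST-D3D4 ankyrin (wild type or charge-reversal mutant) were expressed in E. coli BL21(DE3)pLysS and purified. cdB3 was incubated at 4°C with increasing GST-ankyrin in pH 8.0 phosphate/KCl/imidazole buffer with 10% sucrose, 1 mg/ml BSA and PMSF. Complexes were captured on Co2+-NTA beads for 2 h, washed 3x and eluted with 250 mM imidazole. Equal cdB3 loading was checked by anti-cdB3 blot, and bound ankyrin was quantified by GST activity.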

The data set “AUC” concerns the molecule itself. Nature of the data set: AUC.
A further data set relates to GST-ankyrin. It is filed as binding, human. The settings on record: GST-ankyrin 1 μM on glutathione-beads; cdB3 or mutant 1 μM; anti-cdB3 antibody. In short, it runs like this: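 Purified GST-ankyrin was immobilized on glutathione beads and incubated 2 h with His6-tagged wild-type or mutant cdB3 expressed in E. coli. Beads were washed 3x with binding buffer, and captured cdB3 was quantified by dot blot with a locally prepared polyclonal anti-cdB3 antibody.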

A further data set deals with cdB3. Nature of the data set: Binding of native or mutated GST-D3D4 ankyrin to His-tagged cdB3. To be noted: GST activity, n=2. Further details: species or system human. The gist of the method:
as §1

Data set [5] addresses T1, GST-D3D4-ankyrin (GST fusion construct …). Briefly: pull-down. The source holds these as a separate data set.
In data set [6] the test system is glyceraldehyde-3-phosphate dehydrogenase (GAPDH). The settings on record: 2 μg/mL GAPDH, 2 min at room temperature, pH 7.0; 10 mM imidazole acetate; absorbance change at 340 nm.
Data set [7] deals with GST-D3D4-ankyrin. It counts as binding, human. The settings on record: increasing concentrations of GST-D3D4-ankyrin; anti-ankyrin polyclonal antibodies.

For the molecule `CSCC[C@@H]1NC(=O)[C@H](C(C)C)NC(=O)[C@H](CC(C)C)NC(=O)[C@H](CCC(=O)O)NC(=O)[C@@H](N)CSSC[C@@H](C(=O)O)NC(=O)[C@H](CC(C)C)NC(=O)[C@H](CCC(=O)O)NC(=O)[C@H](CCC(N)=O)NC(=O)[C@H](CC(N)=O)NC(=O)[C@H](CCCCN)NC(=O)[C@H](CCC(=O)O)NC(=O)[C@H](CC(=O)O)NC1=O` [cyclized peptide] (HELM PEPTIDE1{C.E.L.V.M.D.E.K.N.Q.E.L.C}$PEPTIDE1,PEPTIDE1,1:R3-13:R3$$$V2.0; N-terminus and C-terminus assumed), the “effect on membrane deformability (in words)” value with human erythrocyte ghosts [1] was “compromised membrane deformability”. Besides, the “effect on red cell membrane morphology (in words)” value in the data set on human erythrocyte ghosts [2] is “membrane blebbing and a gradual decrease in membrane surface area; also recorded: extensive vesiculation at higher peptide concentrations”.

For CELVMDEKNQELC [linear loop 1 peptide (residues 63–73 of cdB3 with a cysteine at each end, reduced)], it took 55 µM to reach half-maximal inhibition in data set [3] (IC50).

B1: double loop deleted (ΔL1 + ΔL2) cdB3: combination of loop 1 and loop 2 deletion mutant (protein)
chain: MEELQDDYEDMMEENLEQEEYEDPDIPESQMEEPAAHDTEATATDYHTTSHPGTHKVYVELQGGRWMEAARWVQLEENLGENGAWGRPHLSHLTFWSLLELRRVFTKGTVLLDLQETSLAGVANQLLDRFIFEDQIRPQDREELLRALLLKHSHAGELEALGGVKGGQPLLPQHSSLETQLFCEQGDGGTEGHSPSGILEKIPPDSEATLVLVGRADFLEQPVLGFVRLQEAAELEAVELPVPIRFLFVLLGPEAPHIDYTQLGRAAATLMSERVFRIDAYMAQSRGELLHSLEGFLDCSLVLPPTDAPSEQALLSLVPVQRELLRRRYQSSPAKPDSSFYKGLDLNGGPDDPLQQTGQLF
modifications: left off: His6, C-terminal, kept
With B1, in the data set on GST-D3D4-ankyrin [4], the “affinity for GST-ankyrin (in words)” value is given as “no affinity could be detected”.

B2: ΔL2 cdb3: mutant cdB3 with a diglycine bridge in place of loop 2 (residues 175–185) (protein)
chain: MEELQDDYEDMMEENLEQEEYEDPDIPESQMEEPAAHDTEATATDYHTTSHPGTHKVYVELQELVMDEKNQELRWMEAARWVQLEENLGENGAWGRPHLSHLTFWSLLELRRVFTKGTVLLDLQETSLAGVANQLLDRFIFEDQIRPQDREELLRALLLKHSHAGELEALGGVKGGQPLLPQHSSLETQLFCEQGDGGTEGHSPSGILEKIPPDSEATLVLVGRADFLEQPVLGFVRLQEAAELEAVELPVPIRFLFVLLGPEAPHIDYTQLGRAAATLMSERVFRIDAYMAQSRGELLHSLEGFLDCSLVLPPTDAPSEQALLSLVPVQRELLRRRYQSSPAKPDSSFYKGLDLNGGPDDPLQQTGQLF
modifications: left off: His6, C-terminal, kept
For B2, the “affinity for GST-ankyrin (in words)” value in the data set with GST-D3D4-ankyrin [4] was “no affinity could be detected”.

B3: cdB3 ΔL1 (cdB3 with loop 1, residues 63–73, replaced by a diglycine bridge) (domain or fragment, human)
chain: MEELQDDYEDMMEENLEQEEYEDPDIPESQMEEPAAHDTEATATDYHTTSHPGTHKVYVELQGGRWMEAARWVQLEENLGENGAWGRPHLSHLTFWSLLELRRVFTKGTVLLDLQETSLAGVANQLLDRFIFEDQIRPQDREELLRALLLKHSHAGELEALGGVKPAVLTRSGDPSQPLLPQHSSLETQLFCEQGDGGTEGHSPSGILEKIPPDSEATLVLVGRADFLEQPVLGFVRLQEAAELEAVELPVPIRFLFVLLGPEAPHIDYTQLGRAAATLMSERVFRIDAYMAQSRGELLHSLEGFLDCSLVLPPTDAPSEQALLSLVPVQRELLRRRYQSSPAKPDSSFYKGLDLNGGPDDPLQQTGQLF
B3: the “stoichiometry N” value in the data set “AUC” came to 2.

B4: cdB3 ΔL1: mutant cdB3 with loop 1 (residues 63–73) replaced by a diglycine bridge (protein)
chain: B3 chain
modifications: left off: His6, C-terminal, kept
Regarding B4, in the data set on GST-ankyrin, the “affinity for immobilized GST-ankyrin by dot blot (in words)” value was “no affinity for ankyrin”.

Molecule CELVMDEKNQELC (disulfide 1-13) [cyclized loop 1 peptide (residues 63–73 of cdB3 with a cysteine at each end, disulfide-bonded)] registered an IC50 in data set [3] of approximately 15 µM.

B5: mutated ankyrin: D3D4 domain of ankyrin with the four mutations N601D, K611E, E645K, and Q634E (protein)
chain: T1 sequence with N200D, K210E, Q233E, E244K
modifications: left off: GST, end not stated, kept
As for B5, the “affinity of mutated ankyrin for cdB3 (in words)” value in the data set on cdB3 (N601D, K611E, Q634E, E645K mutant) was “unable to bind cdB3”.

B6: Wild-type ankyrin: GST fusion construct of the D3D4 domain of ankyrin (protein)
chain: T1 sequence
modifications: left off: GST, end not stated, kept
Turning to B6, the Kd at cdB3 (read-out: apparent dissociation constant of ankyrin for cdB3) is approximately 0.4 µM.

B7: cytoplasmic domain of band 3 (cdB3), wild type, with COOH-terminal His6-tag (domain or fragment, human)
chain: MEELQDDYEDMMEENLEQEEYEDPDIPESQMEEPAAHDTEATATDYHTTSHPGTHKVYVELQELVMDEKNQELRWMEAARWVQLEENLGENGAWGRPHLSHLTFWSLLELRRVFTKGTVLLDLQETSLAGVANQLLDRFIFEDQIRPQDREELLRALLLKHSHAGELEALGGVKPAVLTRSGDPSQPLLPQHSSLETQLFCEQGDGGTEGHSPSGILEKIPPDSEATLVLVGRADFLEQPVLGFVRLQEAAELEAVELPVPIRFLFVLLGPEAPHIDYTQLGRAAATLMSERVFRIDAYMAQSRGELLHSLEGFLDCSLVLPPTDAPSEQALLSLVPVQRELLRRRYQSSPAKPDSSFYKGLDLNGGPDDPLQQTGQLF
Molecule B7 had a Kd in data set [5] of approximately 0.4 µM.

B8: native cdB3: cytoplasmic domain of band 3 (protein)
chain: B7 chain
modifications: left off: His6, C-terminal, kept
Take B8: the “inhibition of GAPDH” value in data set [6] is 90%. For the same molecule, in the data set with GST-D3D4-ankyrin [7], the “GST-ankyrin binding by dot blot (in words)” value is reported as “usual prominent binding”. Besides, the “affinity for immobilized GST-ankyrin by dot blot (in words)” value with GST-ankyrin is listed as “strong affinity”.

The IC50 is the concentration at which inhibition is half-maximal. A higher IC50 goes with a need for much substance. By stoichiometry N is commonly meant the number of molecules, sites or subunits per partner or assembly.
